Measurements from ChEMBL document CHEMBL1667850, “Indol-2-yl ethanones as novel indoleamine 2,3-dioxygenase (IDO) inhibitors” (Bioorg Med Chem, 2011).
Calls of active or inactive are those of the source. The calls are words filed in the database; no cut-off is given here.

Legend:
[1] = biological target: Indoleamine 2,3-dioxygenase 1 (Mus musculus) (UniProt P28776); test: Inhibition of mouse IDO expressed in mouse P815B cells assessed as tryptophan degradation at 20 uM; assay type: cell-based
How it was run: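 2×10^5 cells per well incubated overnight at 37 °C in HBSS with 80 μM L-Trp and 20 μM compound. Supernatant was acetonitrile-precipitated and analysed by HPLC for Trp (280 nm) and kynurenine (360 nm). Percent inhibition of Trp degradation and kynurenine production was calculated relative to maximal activity.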

[2] = biological target: T1, Indoleamine 2,3-dioxygenase 1 (Homo sapiens, UniProt P14902); test: Inhibition of human IDO activity by spectrophotometry
Target sequence in this assay (P14902 whole entry): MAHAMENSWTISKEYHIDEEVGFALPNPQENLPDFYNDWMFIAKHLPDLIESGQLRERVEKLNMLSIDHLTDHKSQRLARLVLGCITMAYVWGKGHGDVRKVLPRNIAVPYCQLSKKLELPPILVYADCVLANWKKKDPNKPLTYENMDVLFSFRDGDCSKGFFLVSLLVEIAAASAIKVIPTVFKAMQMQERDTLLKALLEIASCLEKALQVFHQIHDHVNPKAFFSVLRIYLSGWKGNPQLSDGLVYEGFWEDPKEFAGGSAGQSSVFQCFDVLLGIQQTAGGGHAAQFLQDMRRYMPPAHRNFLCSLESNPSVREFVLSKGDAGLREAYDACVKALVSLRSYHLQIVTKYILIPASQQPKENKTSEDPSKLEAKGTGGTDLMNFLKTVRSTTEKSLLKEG

[3] = Cytotoxicity against mouse P815B cells at 20 uM by MTT assay; assay type: cell-based
How it was run: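 MTT viability on the cells left in wells after the 20 μM overnight IDO assay in HBSS at 37 °C. Culture medium (Iscove, 10% FCS, amino acids) and MTT were added for 3–4 h at 37 °C. Formazan was dissolved in SDS/DMF overnight at 37 °C and read at 570/650 nm.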

[4] = biological target: T1, Indoleamine 2,3-dioxygenase 1; test: Inhibition of IDO
Target sequence in this assay (P14902 whole entry): as above

[5] = biological target: T1, Indoleamine 2,3-dioxygenase 1; test: Inhibition of human IDO activity at 100 uM by spectrophotometry
How it was run: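 Recombinant N-His-tagged human IDO (Ala2–Gly403), expressed in E. coli BL21 AI and Ni-IMAC purified, 0.375 μg per well. Reaction in 50 mM phosphate pH 6.5 with 5 μM methylene blue, 40 mM ascorbate and 100 μM L-Trp, 60 min at room temperature. Stopped with 1 mM H2O2; change in OD320 read against a pre-enzyme baseline.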
Target sequence in this assay (P14902 whole entry, looked up): as the sequence (P14902 whole entry) above

Indoleamine 2,3-dioxygenase 1 (Mus musculus), sequence (P28776 whole entry, looked up): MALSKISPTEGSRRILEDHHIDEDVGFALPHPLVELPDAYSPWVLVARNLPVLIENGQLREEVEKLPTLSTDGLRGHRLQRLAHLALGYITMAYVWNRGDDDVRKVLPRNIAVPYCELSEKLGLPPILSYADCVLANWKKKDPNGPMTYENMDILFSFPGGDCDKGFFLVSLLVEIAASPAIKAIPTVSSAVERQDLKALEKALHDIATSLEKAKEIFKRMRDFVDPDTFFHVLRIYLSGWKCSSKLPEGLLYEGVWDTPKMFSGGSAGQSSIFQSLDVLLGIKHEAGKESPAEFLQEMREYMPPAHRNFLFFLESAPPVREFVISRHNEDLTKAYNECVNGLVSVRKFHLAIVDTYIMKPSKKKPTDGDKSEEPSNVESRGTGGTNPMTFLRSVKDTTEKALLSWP

SMILES | inhibition [1] | IC50 ([2]; read-out: IC50) [µM] | further results
O=C(Cc1cccnc1)c1cc2cc(F)ccc2[nH]1 | 24% | 36 | 
O=C(Cc1ccccc1)c1cc2ccccc2[nH]1 | inactive | 29 | 
O=C(Nc1cccnc1)c1cc2ccccc2[nH]1 | inactive | 94 | 
c1cncc(CCc2cc3ccccc3[nH]2)c1 | inactive |  | IC50 [2]: Not Active
COc1ccc2[nH]c(C(=O)Cc3cccnc3)cc2c1O | 11% | 63 | 
COc1ccc2[nH]c(C(=O)Cc3cccnc3)cc2c1OCc1ccccc1 | inactive |  | IC50 [2]: Not Active
O=C(Cc1cccnc1)c1cc2cc([N+](=O)[O-])ccc2[nH]1 | inactive |  | IC50 [2]: Not Active
O=C(Cc1cccnc1)c1cc2cc(O)ccc2[nH]1 | inactive | 37 | 
O=C(Cc1cccnc1)c1cc2ccccc2[nH]1 | 13% | 65 | 
Cn1c(C(=O)Cc2cccnc2)cc2ccccc21 | inactive | 34 | 
OC(Cc1cccnc1)c1cc2ccccc2[nH]1 (stereo not given) | inactive |  | IC50 [2]: Not Active
O=C(Cc1cccnc1)c1cc2cc(OC(F)(F)F)ccc2[nH]1 | 12% | 13.1 | 
O=C(Cc1ccncc1)c1cc2ccccc2[nH]1 | inactive |  | IC50 [2]: Not Active
COc1cc(OC)c2cc(C(=O)Cc3cccnc3)[nH]c2c1 |  | 45 | Activity [3]: Toxic
O=C(Cc1cccnc1)c1cc2c(O)cccc2[nH]1 | inactive | 83 | 
c1ccc2c(c1)[nH]c1cnccc12 [NORHARMANE] |  |  | Ki [4]: 120 µM

SMILES | inhibition [1] | IC50 ([2]; read-out: IC50) [µM] | further results
O=C(Cc1cccnc1)c1cc2ccc(F)cc2[nH]1 | inactive | 43 | 
CC(C(=O)c1cc2ccccc2[nH]1)c1cccnc1 (stereo not given) | inactive | 141 | 
O=C(Cc1ccccn1)c1cc2ccccc2[nH]1 | 10% | 37 | 
O=C(Cc1cnccn1)c1cc2ccccc2[nH]1 | inactive | 26.2 | 
O=C(Cc1cccnc1)c1cc2c(F)cccc2[nH]1 | 12% | 153 | 
COc1ccc2[nH]c(C(=O)Cc3cccnc3)cc2c1 |  | 49 | 
COc1cccc2[nH]c(C(=O)Cc3cccnc3)cc12 | inactive | 58 | 
O=C(Cc1cccnc1)c1cc2cc(-c3ccccc3)ccc2[nH]1 | inactive | 96 | 
O=C(Cc1cccnc1)c1[nH]c2ccccc2c1Br | inactive |  | IC50 [2]: Not Active
Cc1ccc2[nH]c(C(=O)Cc3cccnc3)cc2c1 | 21% | 87 | 
O=C(Cc1cccnc1)c1cc2cc(Cl)ccc2[nH]1 | 24% | 24.6 | 
COc1cccc2cc(C(=O)Cc3cccnc3)[nH]c12 | 6% | 82 | 
O=C(Cc1cccnc1)c1cc2c(Cl)cc(Cl)cc2[nH]1 | inactive | 139 | 
O/N=C(/Cc1cccnc1)c1cc2ccccc2[nH]1 | 25% |  | inhibition [5]: 19.4%
O=C(Cc1cccnc1)c1cc2cc(Br)ccc2[nH]1 | inactive | 18 | 
